# Reference: ChEMBL document CHEMBL4219244, “Blocking Alcoholic Steatosis in Mice with a Peripherally Restricted Purine Antagonist of the Type 1 Cannabinoid Receptor” (J Med Chem, 2018)
# Activity calls are given as the source filed them. The calls are words filed in the database; no cut-off is given here.
# How the values were obtained:
# Cannabinoid receptor 2 = Cannabinoid receptor 2 (Homo sapiens, UniProt P34972); experiment: Displacement of [3H]CP55940 from human CB2 expressed in CHOK1 cell membranes
# Cannabinoid receptor 1 = Cannabinoid receptor 1 (Homo sapiens, UniProt P21554); experiment: Displacement of [3H]CP55940 from human CB1 expressed in CHOK1 cell membranes
# Mus musculus [1] = experiment: Suppression of CP55940-induced hypothermia in C57BL/6 mouse assessed as reduction in body temperature at 30 mg/kg, po administered via gavage pretreated for 30 mins followed by CP55940 addition measured at regular interval up to 4 hrs; type: ADME, organism-based; conditions: in vivo
# Summary of the method: (§1)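 Female C57BL6 mice, acclimated 2 weeks, given test agent or vehicle by oral gavage; after 30 min, CP55940 0.56 mg/kg ip in corn oil. Rectal temperature recorded at regular intervals up to 4 h. Six animals per group; means and standard deviations; two-way ANOVA versus vehicle.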
# Homo sapiens = species on record: Homo sapiens; experiment: Selectivity ratio of Ki for human CB2 to Ki for human CB1
# Summary of the method: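 Displacement of [3H]CP55940 binding to membranes from CHO cells overexpressing human CB1 or human CB2. Ki was determined at each receptor, and the ratio was taken as Ki(hCB2)/Ki(hCB1). Values are averages of three to six measurements.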
# [2] = Drug uptake in C57BL/6 mouse brain at 5 mg/kg, po after 0.6 to 24 hrs by LC-MS method; type: ADME, organism-based; conditions: in vivo
# Mus musculus [3] = experiment: Suppression of CP55940-induced hypothermia in C57BL/6 mouse assessed as reduction in body temperature at 10 mg/kg, po administered via gavage pretreated for 30 mins followed by CP55940 addition measured at regular interval up to 4 hrs; type: ADME, organism-based; conditions: in vivo; summary of the method: as §1
# [4] = Drug uptake in C57BL/6 mouse brain at 1.25 mg/kg, po bid administered via gavage treated for 7 days measured at 0.5 to 24 hrs post last dose; type: ADME, organism-based; conditions: in vivo
# [5] = Aqueous kinetic solubility of the compound in 10 mM phosphate buffer at pH 7.4 after 90 mins by LC/MS analysis; type: physicochemical; conditions: read-out: Kinetic_solubility
# Summary of the method: (§2)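 10 mM DMSO stocks diluted into 10 mM phosphate buffer (final DMSO 1%), shaken 90 min at room temperature, filtered through 0.4 μm plates. Filtrate concentration quantified by LC/MS against a six-point standard curve. Mean of three determinations.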
# [6] = Aqueous kinetic solubility of the compound in 10 mM phosphate buffer at pH 1.6 after 90 mins by LC/MS analysis; type: physicochemical; conditions: read-out: Kinetic_solubility; summary of the method: as §2
# [7] = Drug uptake in alcohol-induced hepatic steatosis C57BL/6 mouse model brain at 1.25 mg/kg, po bid administered via gavage treated for 2 weeks measured at 16 hrs post last dose by LC-MS method; type: ADME, organism-based; conditions: in vivo
# Mus musculus [8] = experiment: Anti-hepatic steatosis activity in alcohol-induced hepatic steatosis C57BL/6 mouse model assessed as reduction in hepatic lipid accumulation at 1.25 mg/kg, po bid administered via gavage treated for 2 weeks by oil red o-staining based histopathological assay; type: functional, organism-based
# Summary of the method: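 Female C57BL6 mice on Lieber-DeCarli liquid diet; ethanol raised progressively 1 to 5% (v/v) over 15 days, then 4 further weeks; pair-fed controls on control diet. Drug suspended in 0.5% sodium carboxymethylcellulose, 1% NMP, 0.3% Tween 80, given 1.25 mg/kg twice daily by gavage for last 2 weeks. Liver sections (10 μm, OCT) stained with Oil Red O; droplets counted in six grids per image; n = 6 per group; ANOVA.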
# Chain of Cannabinoid receptor 2 (P34972 whole entry): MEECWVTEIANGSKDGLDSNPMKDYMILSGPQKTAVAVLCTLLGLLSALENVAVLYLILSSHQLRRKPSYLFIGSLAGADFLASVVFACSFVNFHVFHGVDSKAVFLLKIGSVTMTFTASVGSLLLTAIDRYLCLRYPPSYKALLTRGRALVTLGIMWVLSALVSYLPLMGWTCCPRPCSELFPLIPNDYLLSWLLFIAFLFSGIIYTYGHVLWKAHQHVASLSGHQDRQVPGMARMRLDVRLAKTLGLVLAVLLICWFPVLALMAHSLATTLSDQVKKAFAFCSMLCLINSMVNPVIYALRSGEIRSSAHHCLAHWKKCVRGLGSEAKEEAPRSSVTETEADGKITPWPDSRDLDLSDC
# Chain of Cannabinoid receptor 1 (P21554 whole entry): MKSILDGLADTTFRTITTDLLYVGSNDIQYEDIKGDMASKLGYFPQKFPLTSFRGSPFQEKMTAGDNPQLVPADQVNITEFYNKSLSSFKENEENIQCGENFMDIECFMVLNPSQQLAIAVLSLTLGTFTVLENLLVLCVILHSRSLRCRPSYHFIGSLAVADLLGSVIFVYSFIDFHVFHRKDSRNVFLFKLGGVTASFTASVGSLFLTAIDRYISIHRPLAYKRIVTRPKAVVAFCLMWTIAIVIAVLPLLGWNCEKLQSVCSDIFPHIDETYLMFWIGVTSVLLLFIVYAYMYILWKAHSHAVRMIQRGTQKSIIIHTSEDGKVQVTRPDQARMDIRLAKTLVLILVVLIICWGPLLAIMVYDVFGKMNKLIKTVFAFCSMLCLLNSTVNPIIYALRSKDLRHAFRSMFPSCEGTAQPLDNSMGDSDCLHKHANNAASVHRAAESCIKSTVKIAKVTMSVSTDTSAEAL
compound,measurement,setting,value
N#Cc1ccc(N2CCN(c3ncnc4c3nc(-c3ccccc3Cl)n4-c3ccc(Cl)cc3)CC2)cc1,Ki,Cannabinoid receptor 2,> 10 µM
Oc1cccc(N2CCN(c3ncnc4c3nc(-c3ccccc3Cl)n4-c3ccc(Cl)cc3)CC2)c1,Ki,Cannabinoid receptor 1,0.025 µM
same,Ki,Cannabinoid receptor 2,> 10 µM
CCNC1(C(N)=O)CCN(c2ncnc3c2nc(-c2ccccc2Cl)n3-c2ccc(Cl)cc2)CC1 [OTENABANT],Activity,Mus musculus [1],Toxic
N#Cc1ccccc1N1CCN(c2ncnc3c2nc(-c2ccccc2Cl)n3-c2ccc(Cl)cc2)CC1,Ki,Cannabinoid receptor 2,> 10 µM
COc1ccc(CN2CCN(c3ncnc4c3nc(-c3ccccc3Cl)n4-c3ccc(Cl)cc3)CC2)cc1,Ki,Cannabinoid receptor 2,> 10 µM
COc1ccccc1N1CCN(c2ncnc3c2nc(-c2ccccc2Cl)n3-c2ccc(Cl)cc2)CC1,Ki,Cannabinoid receptor 1,0.002 µM
same,Ki,Cannabinoid receptor 2,5 µM
N#CC(c1ccccc1)N1CCN(c2ncnc3c2nc(-c2ccccc2Cl)n3-c2ccc(Cl)cc2)CC1 (stereo not given),Ratio Ki,Homo sapiens,66
same,Ki,Cannabinoid receptor 1,0.007 µM
same,Ki,Cannabinoid receptor 2,0.46 µM
Cc1ccccc1CN1CCN(c2ncnc3c2nc(-c2ccccc2Cl)n3-c2ccc(Cl)cc2)CC1,Ki,Cannabinoid receptor 2,4.6 µM
Cc1c(C(=O)NN2CCCCC2)nn(-c2ccc(Cl)cc2Cl)c1-c1ccc(Cl)cc1 [RIMONABANT],Drug uptake,[2],Active
Clc1ccc(-n2c(-c3ccccc3Cl)nc3c(N4CCN(Cc5ccccc5)CC4)ncnc32)cc1,Ratio Ki,Homo sapiens,110
same,Ki,Cannabinoid receptor 1,0.004 µM
same,Ki,Cannabinoid receptor 2,0.43 µM
COc1ccc(N2CCN(c3ncnc4c3nc(-c3ccccc3Cl)n4-c3ccc(Cl)cc3)CC2)cc1,Ki,Cannabinoid receptor 2,> 10 µM
Clc1ccc(-n2c(-c3ccccc3Cl)nc3c(N4CCN(Cc5ccccc5Cl)CC4)ncnc32)cc1,Activity,Mus musculus [3],Non-Toxic
same,Drug uptake,[4],Not Active
same,solubility kinetic at […],[5],< 0.4 µM
same,solubility kinetic at […],[6],> 200 µM
same,Drug uptake,[7],Not Active
same,Activity,Mus musculus [8],Active
Clc1ccc(CN2CCN(c3ncnc4c3nc(-c3ccccc3Cl)n4-c3ccc(Cl)cc3)CC2)cc1,Ki,Cannabinoid receptor 2,> 10 µM
Cc1ccc(CN2CCN(c3ncnc4c3nc(-c3ccccc3Cl)n4-c3ccc(Cl)cc3)CC2)cc1,Ki,Cannabinoid receptor 2,> 10 µM
Clc1ccc(-n2c(-c3ccccc3Cl)nc3c(N4CCN(c5ccccc5)CC4)ncnc32)cc1,Ki,Cannabinoid receptor 2,> 10 µM
FC(F)(F)Oc1ccccc1CN1CCN(c2ncnc3c2nc(-c2ccccc2Cl)n3-c2ccc(Cl)cc2)CC1,Ki,Cannabinoid receptor 2,> 10 µM
Clc1ccc(-n2c(-c3ccccc3Cl)nc3c(N4CCN(CCc5ccncc5)CC4)ncnc32)cc1,Ratio Ki,Homo sapiens,52
same,Ki,Cannabinoid receptor 1,0.012 µM
same,Ki,Cannabinoid receptor 2,0.63 µM
